Measurements: PMC4668232 (Cancer research, 2015)
Numbered stars: 1 amine (or outer) side, 2 acyl side, 3 side chain; on linkers, the order of the positions; unused ones are H or OH. Peptide text beside a SMILES is read from it. * marks the point of attachment. AMC = Cc1cc(=O)oc2cc(N*)ccc12; Suc = O=C(CCC(=O)[*:2])[*:1]; Cbz = O=C(OCc1ccccc1)*

Assays:
DUBs = type: biochemical, mouse; conditions: for Labeling of several DUBs (bands between 120 and 300 kDa): cell lysates, HA-UbVS; for Reversibility of inhibition of DUB labeling: lysate incubated with 250 μM ITC, then diluted 20-fold into HA-UbVS
[1] = tested on: Bcr-Abl in BaF3/p210 and K562 cells; assay: Bcr-Abl ubiquitination; type: cell-based; conditions: 5 μM, 2 h
Outline: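 BaF3/p210 cells (1 h) or K562 cells (2 h) were exposed to 5 μM test compound or 0.1% DMSO at 37 °C. Lysates were set to 1 mg/mL and pre-cleared with protein G (1 h, 4 °C). Bcr-Abl was immunoprecipitated with anti-cAbl overnight at 4 °C onto protein G beads. Alternatively, K63-linked polyubiquitinated proteins were enriched on RAP80-UIM agarose. Immunoblotting followed.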

recombinant USP9x [2] = biological target: T1, recombinant USP9x (Homo sapiens, UniProt Q93008); assay: Recombinant DUB assay; type: biochemical; conditions: for Ki: read-out: Ki, recombinant USP9x, Ub-AMC hydrolysis
Outline: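 Purified recombinant human USP9x was assayed by Ub-AMC hydrolysis. AMC release was monitored fluorimetrically at 37 °C in 50 mM HEPES pH 7.6, 100 mM NaCl, 0.75 mM BME and quantified against AMC standard curves. Slow-binding kinetics were analysed: kon was determined at varied Ub-AMC concentrations to assign inhibition mode, and Ki was derived.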

[3] = tested on: BaF3, BaF3/p210 and K562 cells; assay: Proliferation/viability assay, 48 h; type: cell-based; conditions: read-out: EC50, viability
[4] = tested on: MCF7, NIH3T3 and COS1 cells; assay: Proliferation/viability assay, 48 h; type: cell-based
catalytic domain of USP7 = catalytic domain of USP7 (Homo sapiens, UniProt Q93009); assay: Recombinant DUB assay, USP7 catalytic domain; type: biochemical
UCH37 = UCH37 (Mus musculus, UniProt Q9WUP7); assay: DUB activity profiling in cell lysates, UCH37 labeling; type: biochemical; conditions: read-out: IC50, inhibition of UCH37 labeling
[5] = tested on: K48-linked Ub in BaF3/p210 cells; assay: K48-linked HMW-Ub accumulation, whole cell lysate western blot; type: cell-based, mouse; conditions: 4 h; for Increase in K48-linked Ub: 15 μM; for Accumulation of K48-linked HMW-Ub: bortezomib 20 nM
USP7 = USP7 (Mus musculus, UniProt Q6A4J8); assay: DUB activity profiling in cell lysates, USP7; type: biochemical; conditions: immunoblotting
Flag-Mcl-1 in COS1 cells = assay: Flag-Mcl-1 ubiquitination, immunoprecipitation; type: cell-based, African green monkey; conditions: COS1 cells expressing Flag-Mcl-1, 2 h
USP9x in BaF3/p210 cells = USP9x in BaF3/p210 cells (Mus musculus, UniProt P70398); assay: USP9x inhibition in living cells; type: cell-based; conditions: read-out: IC50, USP9x inhibition in cells; BaF3/p210 cells treated 4 h
USP9x = USP9x (Mus musculus, UniProt P70398); assay: DUB activity profiling in cell lysates, USP9x labeling; type: biochemical; conditions: read-out: IC50, inhibition of USP9x labeling
USP24 = USP24 (Mus musculus, UniProt B1AY13); assay: DUB activity profiling in cell lysates, USP24 labeling; type: biochemical; conditions: read-out: IC50, USP24 labeling
[6] = biological target: UCH37 in the 19S regulatory particle (Homo sapiens, UniProt Q9Y5K5); assay: Activity profiling of UCH37 in 19S regulatory particle with Cy5-UbVME; type: biochemical; conditions: read-out: EC50, inhibition of UCH37
[7] = tested on: K63-linked Ub in BaF3/p210 cells; assay: K63-linked HMW-Ub accumulation, whole cell lysate western blot; type: cell-based, mouse; conditions: 4 h
[8] = tested on: 26S proteasome activity in COS1 cells expressing Ub^G76V-GFP; assay: Ubiquitin G76V-GFP assay; type: cell-based, African green monkey; conditions: 8 h; for Effect on GFP levels: BITC, PEITC 12 μM, WP1130 5 μM
recombinant USP9x [9] = biological target: T1, recombinant USP9x; assay: Labeling of recombinant USP9x with Cy5-UbVME; type: biochemical; conditions: read-out: IC50, inhibition of labeling of recombinant USP9x with Cy5-UbVME; purified recombinant enzyme
[10] = tested on: PARP cleavage in BaF3/p210 cells; assay: PARP cleavage, western blot; type: cell-based, mouse; conditions: 5 μM
[11] = tested on: Bcr-Abl in BaF3/p210 cells; assay: Bcr-Abl levels and aggregation, western blot; type: cell-based, mouse
cancer cell lines = conditions: read-out: EC50, inhibition of cell growth; exposure for only 3 h; cited from earlier work
recombinant UCHL3 = recombinant UCHL3 (Homo sapiens, UniProt P15374); assay: Recombinant DUB assay, UCHL3; type: biochemical
Mcl-1 in BaF3/p210 cells = assay: Mcl-1 levels, western blot; type: cell-based, mouse; conditions: 4 h
human 20S proteasome = human 20S proteasome (Homo sapiens, UniProt P28074); assay: 20S proteasome assay; type: biochemical; conditions: substrate; Hill coefficient = 2; pH 7.6, 25 °C
[12] = tested on: proteasome activity of rabbit reticulocyte lysate; assay: Proteasome activity of rabbit reticulocyte lysate; type: biochemical; conditions: substrate; Hill coefficient = 1.3

T1 sequence (Q93008 whole entry): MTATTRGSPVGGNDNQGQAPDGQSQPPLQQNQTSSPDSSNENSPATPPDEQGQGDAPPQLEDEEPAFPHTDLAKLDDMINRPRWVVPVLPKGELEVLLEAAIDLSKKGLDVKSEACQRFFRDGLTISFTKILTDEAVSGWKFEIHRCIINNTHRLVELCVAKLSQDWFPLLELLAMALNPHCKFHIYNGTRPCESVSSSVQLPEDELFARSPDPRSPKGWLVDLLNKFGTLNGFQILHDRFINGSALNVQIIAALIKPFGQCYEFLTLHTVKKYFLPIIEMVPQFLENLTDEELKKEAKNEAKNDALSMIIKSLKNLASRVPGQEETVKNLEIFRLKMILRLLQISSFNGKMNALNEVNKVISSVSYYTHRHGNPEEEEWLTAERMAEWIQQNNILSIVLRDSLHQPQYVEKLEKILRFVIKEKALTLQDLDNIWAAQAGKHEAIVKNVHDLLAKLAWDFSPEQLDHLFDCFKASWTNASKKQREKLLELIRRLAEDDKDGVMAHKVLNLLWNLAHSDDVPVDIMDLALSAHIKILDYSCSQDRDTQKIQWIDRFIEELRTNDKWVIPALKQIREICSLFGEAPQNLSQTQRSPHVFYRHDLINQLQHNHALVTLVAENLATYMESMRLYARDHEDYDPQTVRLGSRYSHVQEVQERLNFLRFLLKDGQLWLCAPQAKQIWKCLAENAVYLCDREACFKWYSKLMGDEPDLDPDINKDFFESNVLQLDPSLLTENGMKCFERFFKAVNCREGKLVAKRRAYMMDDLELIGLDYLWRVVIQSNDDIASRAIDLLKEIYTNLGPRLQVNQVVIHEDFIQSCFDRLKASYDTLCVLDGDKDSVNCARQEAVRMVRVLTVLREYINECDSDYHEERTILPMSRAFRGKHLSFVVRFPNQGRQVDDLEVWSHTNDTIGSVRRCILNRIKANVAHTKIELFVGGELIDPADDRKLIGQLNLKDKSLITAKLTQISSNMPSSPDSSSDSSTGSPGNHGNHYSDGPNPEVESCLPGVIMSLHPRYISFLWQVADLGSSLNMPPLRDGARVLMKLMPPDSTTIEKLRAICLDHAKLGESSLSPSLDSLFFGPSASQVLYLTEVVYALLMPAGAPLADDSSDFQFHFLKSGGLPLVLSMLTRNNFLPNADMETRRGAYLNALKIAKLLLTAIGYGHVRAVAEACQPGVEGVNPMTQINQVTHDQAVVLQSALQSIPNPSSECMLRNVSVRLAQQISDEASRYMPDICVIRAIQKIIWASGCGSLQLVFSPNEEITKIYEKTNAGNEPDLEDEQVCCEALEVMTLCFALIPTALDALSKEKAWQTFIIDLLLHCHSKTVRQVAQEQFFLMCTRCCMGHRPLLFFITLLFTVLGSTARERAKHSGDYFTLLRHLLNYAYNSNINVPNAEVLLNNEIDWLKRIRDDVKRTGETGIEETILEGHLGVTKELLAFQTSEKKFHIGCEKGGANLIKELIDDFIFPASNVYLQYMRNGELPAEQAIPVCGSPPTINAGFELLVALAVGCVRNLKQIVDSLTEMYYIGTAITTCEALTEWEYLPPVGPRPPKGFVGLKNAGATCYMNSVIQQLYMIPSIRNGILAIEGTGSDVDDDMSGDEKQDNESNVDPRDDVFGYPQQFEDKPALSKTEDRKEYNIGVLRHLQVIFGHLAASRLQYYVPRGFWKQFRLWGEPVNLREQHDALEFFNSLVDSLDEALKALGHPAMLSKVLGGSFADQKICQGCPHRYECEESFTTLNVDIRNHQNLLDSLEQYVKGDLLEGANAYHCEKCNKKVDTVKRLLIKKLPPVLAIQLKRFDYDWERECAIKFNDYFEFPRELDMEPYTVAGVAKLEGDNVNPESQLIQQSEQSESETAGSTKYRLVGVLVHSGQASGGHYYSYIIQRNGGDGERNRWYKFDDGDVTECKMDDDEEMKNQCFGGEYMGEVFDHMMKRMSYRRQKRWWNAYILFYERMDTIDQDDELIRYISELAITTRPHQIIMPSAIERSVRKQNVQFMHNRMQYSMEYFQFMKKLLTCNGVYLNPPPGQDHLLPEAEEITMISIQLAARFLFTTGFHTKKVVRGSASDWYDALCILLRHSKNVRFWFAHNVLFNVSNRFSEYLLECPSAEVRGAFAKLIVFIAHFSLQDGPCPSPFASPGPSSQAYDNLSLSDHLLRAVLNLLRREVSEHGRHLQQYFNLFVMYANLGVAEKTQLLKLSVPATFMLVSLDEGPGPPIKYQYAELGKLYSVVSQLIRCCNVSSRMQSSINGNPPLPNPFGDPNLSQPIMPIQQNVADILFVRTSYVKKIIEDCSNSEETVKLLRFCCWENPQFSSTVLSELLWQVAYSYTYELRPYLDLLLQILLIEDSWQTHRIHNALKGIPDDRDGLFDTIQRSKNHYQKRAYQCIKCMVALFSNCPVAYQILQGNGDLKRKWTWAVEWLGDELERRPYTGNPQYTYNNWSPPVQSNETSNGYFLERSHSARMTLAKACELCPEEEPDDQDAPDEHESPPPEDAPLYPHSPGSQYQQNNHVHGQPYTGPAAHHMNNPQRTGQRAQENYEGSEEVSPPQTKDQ
Sequence of USP24 (B1AY13 whole entry): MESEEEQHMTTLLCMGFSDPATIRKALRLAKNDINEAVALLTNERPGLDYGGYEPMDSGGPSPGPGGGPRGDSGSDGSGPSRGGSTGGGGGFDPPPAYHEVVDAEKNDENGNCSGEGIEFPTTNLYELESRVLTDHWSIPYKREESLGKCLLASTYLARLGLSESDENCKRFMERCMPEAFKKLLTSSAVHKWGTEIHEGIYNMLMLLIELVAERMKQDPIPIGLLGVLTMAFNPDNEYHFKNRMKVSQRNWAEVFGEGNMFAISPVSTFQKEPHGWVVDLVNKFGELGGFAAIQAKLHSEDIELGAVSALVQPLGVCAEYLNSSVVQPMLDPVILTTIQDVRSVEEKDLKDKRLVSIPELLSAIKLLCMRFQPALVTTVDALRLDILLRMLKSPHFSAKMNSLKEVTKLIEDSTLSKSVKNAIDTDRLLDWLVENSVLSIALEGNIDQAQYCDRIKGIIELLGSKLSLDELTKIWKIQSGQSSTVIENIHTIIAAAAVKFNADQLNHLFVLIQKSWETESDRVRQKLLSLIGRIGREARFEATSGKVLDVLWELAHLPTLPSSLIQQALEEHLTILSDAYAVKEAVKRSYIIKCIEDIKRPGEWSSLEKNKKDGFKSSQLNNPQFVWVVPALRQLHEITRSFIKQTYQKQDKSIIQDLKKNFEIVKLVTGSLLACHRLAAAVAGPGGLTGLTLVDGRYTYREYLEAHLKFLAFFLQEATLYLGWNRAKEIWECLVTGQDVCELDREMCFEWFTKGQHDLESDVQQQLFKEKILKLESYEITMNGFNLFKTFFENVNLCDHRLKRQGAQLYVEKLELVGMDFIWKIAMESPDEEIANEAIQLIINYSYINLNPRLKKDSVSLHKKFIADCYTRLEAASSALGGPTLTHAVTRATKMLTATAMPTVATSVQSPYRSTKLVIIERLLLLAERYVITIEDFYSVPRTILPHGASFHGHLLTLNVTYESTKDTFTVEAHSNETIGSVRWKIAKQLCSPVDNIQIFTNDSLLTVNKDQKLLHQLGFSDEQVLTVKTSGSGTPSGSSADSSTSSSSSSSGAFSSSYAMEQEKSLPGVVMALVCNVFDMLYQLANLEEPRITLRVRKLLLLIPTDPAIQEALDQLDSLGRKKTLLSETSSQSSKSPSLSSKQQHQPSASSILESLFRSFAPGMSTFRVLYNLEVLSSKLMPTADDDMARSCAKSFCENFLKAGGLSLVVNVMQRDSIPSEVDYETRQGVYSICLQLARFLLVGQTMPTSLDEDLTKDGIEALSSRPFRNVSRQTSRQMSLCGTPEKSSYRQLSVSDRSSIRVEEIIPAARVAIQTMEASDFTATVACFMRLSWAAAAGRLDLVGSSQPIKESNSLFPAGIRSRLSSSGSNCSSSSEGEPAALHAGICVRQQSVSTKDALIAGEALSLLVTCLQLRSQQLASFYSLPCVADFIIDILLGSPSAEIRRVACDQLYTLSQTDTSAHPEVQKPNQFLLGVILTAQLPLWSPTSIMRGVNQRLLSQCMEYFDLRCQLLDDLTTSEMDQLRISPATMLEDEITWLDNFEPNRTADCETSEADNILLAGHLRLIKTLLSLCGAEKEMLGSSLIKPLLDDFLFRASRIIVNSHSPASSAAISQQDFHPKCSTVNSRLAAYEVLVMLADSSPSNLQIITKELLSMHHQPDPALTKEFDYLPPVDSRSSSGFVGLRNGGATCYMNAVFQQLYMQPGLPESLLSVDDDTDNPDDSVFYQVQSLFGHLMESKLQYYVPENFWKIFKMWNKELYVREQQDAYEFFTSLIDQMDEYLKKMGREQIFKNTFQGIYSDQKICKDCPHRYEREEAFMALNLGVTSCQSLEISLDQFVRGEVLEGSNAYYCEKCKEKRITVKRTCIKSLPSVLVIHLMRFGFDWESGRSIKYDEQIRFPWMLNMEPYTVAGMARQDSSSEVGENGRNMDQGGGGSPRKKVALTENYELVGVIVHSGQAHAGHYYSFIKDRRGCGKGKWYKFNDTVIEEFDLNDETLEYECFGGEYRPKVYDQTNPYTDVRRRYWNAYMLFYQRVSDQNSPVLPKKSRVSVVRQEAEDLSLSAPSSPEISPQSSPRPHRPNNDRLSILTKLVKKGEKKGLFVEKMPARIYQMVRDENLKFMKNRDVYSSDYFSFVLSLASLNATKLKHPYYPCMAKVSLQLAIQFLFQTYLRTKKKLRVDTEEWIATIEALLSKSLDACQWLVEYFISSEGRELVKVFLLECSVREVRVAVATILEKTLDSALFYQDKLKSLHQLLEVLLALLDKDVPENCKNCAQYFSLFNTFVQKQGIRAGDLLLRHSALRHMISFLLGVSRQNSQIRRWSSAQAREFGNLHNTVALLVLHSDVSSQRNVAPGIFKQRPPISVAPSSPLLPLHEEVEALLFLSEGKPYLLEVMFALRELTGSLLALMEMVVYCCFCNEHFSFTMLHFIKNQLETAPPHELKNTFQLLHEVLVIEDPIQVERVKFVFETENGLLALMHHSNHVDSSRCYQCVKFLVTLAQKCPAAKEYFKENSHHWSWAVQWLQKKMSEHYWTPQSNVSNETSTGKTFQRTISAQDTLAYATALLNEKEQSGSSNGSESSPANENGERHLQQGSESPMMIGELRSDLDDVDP

## O=C1/C(=C/c2ccc([N+](=O)[O-])cc2)CS(=O)(=O)C/C1=C\c1ccc([N+](=O)[O-])cc1 [G5, reference compound]
DUBs
  Labeling of several DUBs (bands between 120 and 300 kDa): reduced

## S=C=NCCc1ccccc1 [PEITC, phenethyl ITC]
[1]
  Bcr-Abl ubiquitination: increase
Recombinant USP9x [2]
  Mode of inhibition of recombinant USP9x: slow binding competitive inhibitors
  Ki: 23 ± 2 µM
[3]
  EC50: 1 to 3 µM
[4]
  Fold less sensitive than Mcl-1-dependent cells: 8 to 40 fold
Catalytic domain of USP7
  Inhibition of the catalytic domain of USP7: No inhibition
UCH37
  IC50: 13 ± 1 µM
[5]
  Increase in K48-linked Ub: 2 to 4 fold
USP7
  Inhibition of USP7: do not inhibit
Flag-Mcl-1 in COS1 cells
  Levels of ubiquitinated Flag-Mcl-1: increased
USP9x in BaF3/p210 cells
  IC50: 7 ± 2 µM
USP9x
  IC50: 15 ± 3 µM
USP24
  IC50: 28 ± 5 µM
[6]
  EC50: 36 ± 5 µM
[7]
  Increase in K63-linked Ub: 9-18 fold
[8]
  Effect on GFP levels: did not increase
Recombinant USP9x [9]
  IC50: 20 ± 2 µM
[10]
  Time at which PARP cleavage was observed: 4 h
DUBs
  Reversibility of inhibition of DUB labeling: slowly reversible
[11]
  Effect on levels of total Bcr-Abl: decreased
[11]; 5 μM, within 2 h
  Bcr-Abl level, % of its initial level: 20%
Cancer cell lines
  EC50: 1.8 to 17 µM
Recombinant UCHL3
  Inhibition of recombinant UCHL3: No inhibition
Mcl-1 in BaF3/p210 cells
  Effect on Mcl-1 levels: decrease

## CC(C)C[C@@H](C=O)NC(=O)[C@H](CC(C)C)NC(=O)[C@H](CC(C)C)NC(=O)OCc1ccccc1 [MG-132, reference compound] (Cbz-Leu-Leu-Leu-aldehyde)
Mcl-1 in BaF3/p210 cells
  Effect on Mcl-1 levels: increased

## C[S+]([O-])CCCCN=C=S (stereo not shown) [SFN, sulforaphane]
[5]
  Accumulation of K48-linked HMW-Ub: no effect
Cancer cell lines
  EC50: ~50 µM

## Cc1cc(=O)oc2cc(NC(=O)[C@H](Cc3ccc(O)cc3)NC(=O)[C@@H](NC(=O)[C@H](CC(C)C)NC(=O)[C@H](CC(C)C)NC(=O)CCC(=O)O)C(C)C)ccc12 [Suc-Leu-Leu-Val-Tyr-AMC] (Suc-LLVY-{AMC})
Human 20S proteasome
  K0.5 for human 20S proteasome: 12 ± 2 µM
[12]
  Apparent K0.5 of proteasome activity of rabbit reticulocyte lysate: 28 ± 3 µM

## S=C=NCc1ccccc1 [BITC, benzyl ITC]
[1]
  Bcr-Abl ubiquitination: increase
Recombinant USP9x [2]
  Mode of inhibition of recombinant USP9x: slow binding competitive inhibitors
  Ki: 25 ± 1 µM
[3]
  EC50: 1 to 3 µM
[4]
  Fold less sensitive than Mcl-1-dependent cells: 8 to 40 fold
Catalytic domain of USP7
  Inhibition of the catalytic domain of USP7: No inhibition
UCH37
  IC50: 22 ± 4 µM
[5]
  Increase in K48-linked Ub: 2 to 4 fold
USP7
  Inhibition of USP7: do not inhibit
Flag-Mcl-1 in COS1 cells
  Levels of ubiquitinated Flag-Mcl-1: increased
USP9x in BaF3/p210 cells
  IC50: 4 ± 1 µM
USP9x
  IC50: 27 ± 6 µM
USP24
  IC50: 56 ± 5 µM
[6]
  EC50: 31 ± 6 µM
[7]
  Increase in K63-linked Ub: 9-18 fold
[8]
  Effect on GFP levels: did not increase
[10]
  Time at which PARP cleavage was observed: 6 h
DUBs
  Reversibility of inhibition of DUB labeling: slowly reversible
[11]
  Effect on levels of total Bcr-Abl: decreased
[11]; 5 μM, 2 h
  Bcr-Abl knockdown: essentially complete
Cancer cell lines
  EC50: 1.8 to 17 µM
Recombinant UCHL3
  Inhibition of recombinant UCHL3: No inhibition
Mcl-1 in BaF3/p210 cells
  Effect on Mcl-1 levels: decrease

## CC(C)C[C@H](NC(=O)[C@H](Cc1ccccc1)NC(=O)c1cnccn1)B(O)O [bortezomib, reference compound]
[5]
  Accumulation of K48-linked HMW-Ub: increased
Flag-Mcl-1 in COS1 cells
  Levels of ubiquitinated Flag-Mcl-1: increased
[7]; bortezomib 20 nM
  Effect on K63-linked Ub: no effect
[8]; bortezomib 4 μM
  Increase in GFP fluorescence: 1.5 fold
Mcl-1 in BaF3/p210 cells
  Effect on Mcl-1 levels: increased

## CCC[C@H](NC(=O)/C(C#N)=C/c1cccc(Br)n1)c1ccccc1 [WP1130, reference compound]
Flag-Mcl-1 in COS1 cells
  Levels of ubiquitinated Flag-Mcl-1: increased
[8]
  Effect on GFP levels: did not cause an increase
DUBs
  Labeling of several DUBs (bands between 120 and 300 kDa): reduced
